From ChEMBL document CHEMBL3120107, “Cytotoxic cardiac glycosides and coumarins from Antiaris toxicaria” (2014)
Values after ≈ are worked out from the molar mass of the structure shown.

What was measured:
[1] = Cytotoxicity against human KBVIN cells assessed as growth inhibition after 72 hrs by SRB assay; format: functional; conditions: Homo sapiens, KBVIN, 72 h; read-out: ED50 (the source's name)
Outline: (§1)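 Sulforhodamine B assay run by NCI-validated procedure. Cells grown at 37 °C under humidified 5% CO2 in RPMI-1640 with 25 mM HEPES, […] (w/v) sodium bicarbonate, 10% (v/v) FBS and 100 μg/mL kanamycin. Compounds came from DMSO stocks, with final DMSO ≤ 1% (v/v). Continuous exposure for 72 h. ED50 (μg/mL, 50% cell-number reduction) interpolated from dose-response data. Triplicate tests. Doxorubicin served as positive control.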

[2] = Cytotoxicity against human […] cells assessed as growth inhibition after 72 hrs by SRB assay; format: functional; conditions: Homo sapiens, HCT9, 72 h; read-out: ED50 (the source's name); outline: as §1
[3] = Cytotoxicity against human U87MG cells assessed as growth inhibition after 72 hrs by SRB assay; format: functional, U-87MG ATCC; conditions: Homo sapiens, U-87 MG, 72 h; read-out: ED50 (the source's name); outline: as §1
PC-3 = test: Cytotoxicity against human PC3 cells assessed as growth inhibition after 72 hrs by SRB assay; format: functional; conditions: Homo sapiens, PC-3, 72 h; read-out: ED50 (the source's name); outline: as §1
KB = test: Cytotoxicity against human KB cells assessed as growth inhibition after 72 hrs by SRB assay; format: functional; conditions: Homo sapiens, KB, 72 h; read-out: ED50 (the source's name); outline: as §1
A549 = test: Cytotoxicity against human A549 cells assessed as growth inhibition after 72 hrs by SRB assay; format: functional; conditions: Homo sapiens, A549, 72 h; read-out: ED50 (the source's name); outline: as §1
CAKI-1 = test: Cytotoxicity against human CAKI-1 cells assessed as growth inhibition after 72 hrs by SRB assay; format: functional; conditions: Homo sapiens, CAKI-1, 72 h; read-out: ED50 (the source's name); outline: as §1
1A9 = test: Cytotoxicity against human 1A9 cells assessed as growth inhibition after 72 hrs by SRB assay; format: functional; conditions: Homo sapiens, 1A9, 72 h; read-out: ED50 (the source's name); outline: as §1
SK-MEL-2 = test: Cytotoxicity against human SK-MEL-2 cells assessed as growth inhibition after 72 hrs by SRB assay; format: functional; conditions: Homo sapiens, SK-MEL-2, 72 h; read-out: ED50 (the source's name); outline: as §1
MCF7 = test: Cytotoxicity against human MCF7 cells assessed as growth inhibition after 72 hrs by SRB assay; format: functional; conditions: Homo sapiens, MCF7, 72 h; read-out: ED50 (the source's name); outline: as §1

Compound | EC50 [1] [µg/mL] | EC50 [2] [µg/mL] | EC50 [3] [µg/mL] | EC50 (PC-3) [µg/mL] | EC50 (KB) [µg/mL] | EC50 (A549) [µg/mL] | EC50 (CAKI-1) [µg/mL] | EC50 (1A9) [µg/mL] | EC50 (SK-MEL-2) [µg/mL] | EC50 (MCF7) [µg/mL]
C[C@H]1O[C@@H](O[C@H]2CC[C@]3(C)[C@H]4CC[C@]5(C)[C@@H](C6=CC(=O)OC6)CC[C@]5(O)[C@@H]4CC[C@]3(O)C2)[C@H](O)[C@H](O)[C@H]1O [ANTIAROSIDE A] | 0.068 (≈ 0.127 µM) | 0.09 (≈ 0.168 µM) | 0.15 (≈ 0.28 µM) | 0.078 (≈ 0.145 µM) | 0.0097 (≈ 0.0181 µM) | 0.044 (≈ 0.082 µM) | 0.018 (≈ 0.0335 µM) | 0.02 (≈ 0.0373 µM) | 0.073 (≈ 0.136 µM) | 0.063 (≈ 0.117 µM)
C[C@@H]1O[C@H](O[C@@H]2CC[C@]3(C=O)[C@H]4CC[C@]5(C)[C@@H](C6=CC(=O)OC6)CC[C@]5(O)[C@@H]4CC[C@]3(O)C2)[C@H](O)[C@H](O)[C@H]1O [ANTIAROSIDE C] | 1.6 (≈ 2.91 µM) | 1.5 (≈ 2.72 µM) | 1.7 (≈ 3.09 µM) | 0.42 (≈ 0.763 µM) | 1.5 (≈ 2.72 µM) | 0.48 (≈ 0.872 µM) | 0.32 (≈ 0.581 µM) | 0.39 (≈ 0.708 µM) | 0.26 (≈ 0.472 µM) | 1.4 (≈ 2.54 µM)
C[C@@H]1O[C@@H](O[C@@H]2CC[C@@]3(CO)[C@H](CC[C@@H]4[C@@H]3CC[C@]3(C)[C@@H](C5=CC(=O)OC5)CC[C@]43O)C2)[C@H](O)[C@H](O)[C@H]1O[C@@H]1O[C@H](CO)[C@@H](O)[C@H](O)[C@H]1O [ANTIAROSIDE D] | 1.9 (≈ 2.72 µM) | 1.9 (≈ 2.72 µM) | 4.2 (≈ 6.01 µM) | 0.53 (≈ 0.758 µM) | 1.7 (≈ 2.43 µM) | 0.38 (≈ 0.544 µM) | 0.93 (≈ 1.33 µM) | 0.74 (≈ 1.06 µM) | 0.31 (≈ 0.444 µM) | 1 (≈ 1.43 µM)
C[C@@H]1O[C@H](O[C@H]2CC[C@@]3(C(=O)O)[C@H](CC[C@@H]4[C@@H]3CC[C@]3(C)[C@@H](C5=CC(=O)OC5)CC[C@]43O)C2)[C@H](O)[C@H](O)[C@H]1O [ANTIAROSIDE E] | 0.57 (≈ 1.04 µM) | 0.35 (≈ 0.636 µM) | 0.73 (≈ 1.33 µM) | 0.16 (≈ 0.291 µM) | 0.49 (≈ 0.89 µM) | 0.07 (≈ 0.127 µM) | 0.13 (≈ 0.236 µM) | 0.13 (≈ 0.236 µM) | 0.12 (≈ 0.218 µM) | 0.42 (≈ 0.763 µM)
C[C@@H]1O[C@H](O[C@H]2CC[C@@]3(C(=O)O[C@@H]4O[C@H](CO)[C@@H](O)[C@H](O)[C@H]4O)[C@H](CC[C@@H]4[C@@H]3CC[C@]3(C)[C@@H](C5=CC(=O)OC5)CC[C@]43O)C2)[C@H](O)[C@H](O)[C@H]1O [ANTIAROSIDE F] | 2.2 (≈ 3.09 µM) | 3.4 (≈ 4.77 µM) | 4.5 (≈ 6.31 µM) | 0.89 (≈ 1.25 µM) | 1.8 (≈ 2.53 µM) | 0.54 (≈ 0.758 µM) | 1.2 (≈ 1.68 µM) | 0.97 (≈ 1.36 µM) | 0.32 (≈ 0.449 µM) | 1.3 (≈ 1.82 µM)
C[C@@H]1O[C@H](O[C@H]2CC[C@]3(C(=O)O)[C@H]4C[C@@H](O)[C@]5(C)[C@@H](C6=CC(=O)OC6)CC[C@]5(O)[C@@H]4CC[C@]3(O)C2)[C@H](O)[C@H](O)[C@H]1O [ANTIAROSIDE G] |  |  |  |  |  | 5.3 (≈ 9.1 µM) |  |  |  | 17.5 (≈ 30 µM)
C[C@H]1O[C@H](O[C@H]2CC[C@]3(C(=O)O)[C@H]4C[C@@H](O)[C@]5(C)[C@@H](C6=CC(=O)OC6)CC[C@]5(O)[C@@H]4CC[C@]3(O)C2)[C@H](O)[C@H](O)[C@H]1O [ANTIAROSIDE H] | 7.1 (≈ 12.2 µM) | 2.5 (≈ 4.29 µM) | 7.3 (≈ 12.5 µM) | 1.8 (≈ 3.09 µM) | 5.9 (≈ 10.1 µM) | 0.76 (≈ 1.3 µM) | 1.5 (≈ 2.57 µM) | 1.4 (≈ 2.4 µM) | 1.3 (≈ 2.23 µM) | 3.1 (≈ 5.32 µM)
C[C@@H]1O[C@H](O[C@H]2CC[C@@H]3[C@H]4CC[C@]5(C)[C@@H](C6=CC(=O)OC6)CC[C@]5(O)[C@@H]4CC[C@]3(O)C2)[C@H](O)[C@H](O)[C@H]1O [ANTIAROSIDE I] | 2.3 (≈ 4.4 µM) | 2.9 (≈ 5.55 µM) | 3.6 (≈ 6.89 µM) | 0.9 (≈ 1.72 µM) | 2 (≈ 3.83 µM) | 0.36 (≈ 0.689 µM) | 1.1 (≈ 2.1 µM) | 0.83 (≈ 1.59 µM) | 0.3 (≈ 0.574 µM) | 1.3 (≈ 2.49 µM)
C[C@]12CC[C@H](O)C[C@@]1(O)CC[C@@H]1[C@@H]2CC[C@]2(C)[C@@H]([C@]3(O)COC(=O)C3)CC[C@]12O [ANTIAROTOXININ A] |  |  |  |  |  | 4.3 (≈ 10.5 µM) |  |  |  | 15 (≈ 36.7 µM)
C[C@@H]1O[C@@H](O[C@H]2CC[C@]3(C=O)[C@H]4CC[C@]5(C)[C@@H](C6=CC(=O)OC6)CC[C@]5(O)[C@@H]4CC[C@]3(O)C2)[C@H](O)[C@H](O)[C@H]1O [CONVALLATOXIN] | 0.013 (≈ 0.0236 µM) | 0.0014 (≈ 0.00254 µM) | 0.014 (≈ 0.0254 µM) | 0.094 (≈ 0.171 µM) | 0.014 (≈ 0.0254 µM) | 0.0027 (≈ 0.0049 µM) | 0.0031 (≈ 0.00563 µM) | 0.03 (≈ 0.0545 µM) | 0.0013 (≈ 0.00236 µM) | 0.0065 (≈ 0.0118 µM)
